Source: ChEMBL document CHEMBL1152476, “Synthesis and in vitro cytotoxicity of 9-anilinoacridines bearing N-mustard residue on both anilino and acridine rings” (Eur J Med Chem, 2009)

Assays:
CCRF-CEM [1] = test: Antitumor activity in human CCRF-CEM cells xenografted mouse at 2 mg/kg, iv qd for 3 days; format: functional, organism-based; design: dose 2 mg/kg
Method in brief: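 Mice received intravenous injection at 2 mg/kg, once daily ×3 (QD×3), in a DMSO/Tween 80/normal saline vehicle.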

CCRF-CEM [2] = test: Cytotoxicity against human CCRF-CEM cells after 72 hrs by XTT-tetrazolium assay; format: functional, cell-based
Method in brief: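 CCRF-CEM human T-cell acute lymphocytic leukemia cells exposed for 72 h to six or seven concentrations per compound. Phenazine methosulfate–XTT was then added for 6 h at 37 °C, and absorbance was read at 450 and 630 nm. IC50 was derived from the dose–effect relationship by median–effect plot analysis.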

[3] = Solubility in normal saline; format: physicochemical; settings: buffer
[4] = Solubility in dimethyl sulfoxide; format: physicochemical
[5] = Solubility in Tween 80; format: physicochemical
CCRF-CEM [6] = test: Ratio of AHMA IC50 to compound IC50 against human CCRF-CEM cells; format: functional
Method in brief: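 Ratio of AHMA IC50 to test compound IC50, both from the same 72 h CCRF-CEM XTT assay. Six or seven concentrations per drug were tested, and each IC50 came from a median–effect analysis of the dose–effect relationship.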

For ClCCN(CCCl)CCCCOc1cccc(Nc2c3ccccc3nc3c(OCCN(CCCl)CCCl)cccc23)c1, the Activity (CCRF-CEM [1]) was “Toxic”, the IC50 (CCRF-CEM [2]) was 6 nM and the solubility [3] was “Insoluble”. For the same molecule, the solubility [4] was “Insoluble”, the solubility [5] was “Insoluble” and the “Ratio IC50” value (CCRF-CEM [6]) was 30.
For COc1cc(N)cc(Nc2c3ccccc3nc3c(OCCN(CCCl)CCCl)cccc23)c1, the Activity (CCRF-CEM [1]) was “Toxic”, the IC50 (CCRF-CEM [2]) was 6.7 nM and the solubility [3] was “Insoluble”. For the same molecule, the solubility [4] was “Insoluble”, the solubility [5] was “Insoluble” and the “Ratio IC50” value (CCRF-CEM [6]) was 30.
In the case of CC(=O)O[C@H]1C(=O)[C@@]2(C)[C@H]([C@H](OC(=O)c3ccccc3)[C@]3(O)C[C@H](OC(=O)[C@H](O)[C@@H](NC(=O)c4ccccc4)c4ccccc4)C(C)=C1C3(C)C)[C@]1(OC(C)=O)CO[C@@H]1C[C@@H]2O, the Activity (CCRF-CEM [1]) is reported as “Toxic”.
For ClCCN(CCCl)CCOc1ccc(Nc2c3ccccc3nc3c(OCCN(CCCl)CCCl)cccc23)cc1, the Activity (CCRF-CEM [1]) was “Toxic”, the IC50 (CCRF-CEM [2]) was 14.2 nM and the solubility [3] was “Insoluble”. The solubility [4] was “Insoluble”, the solubility [5] was “Insoluble” and the “Ratio IC50” value (CCRF-CEM [6]) was 30.
In the case of ClCCN(CCCl)CCCCOc1cccc2c(Nc3ccc(OCCN(CCCl)CCCl)cc3)c3ccccc3nc12, the Activity (CCRF-CEM [1]) is reported as “Toxic”, the IC50 (CCRF-CEM [2]) is reported as 1.3 nM and the solubility [3] is reported as “Insoluble”. The solubility [4] was “Insoluble”, the solubility [5] was “Insoluble” and the “Ratio IC50” value (CCRF-CEM [6]) was 30.
For ClCCN(CCCl)CCCCOc1ccc(Nc2c3ccccc3nc3ccccc23)cc1, the Activity (CCRF-CEM [1]) was “Toxic”, the IC50 (CCRF-CEM [2]) was 56 nM and the solubility [3] was “Insoluble”. For the same molecule, the solubility [4] was “Insoluble”, the solubility [5] was “Insoluble” and the “Ratio IC50” value (CCRF-CEM [6]) was 30.
In the case of ClCCN(CCCl)CCOc1cccc(Nc2c3ccccc3nc3ccccc23)c1, the Activity (CCRF-CEM [1]) is reported as “Toxic”, the IC50 (CCRF-CEM [2]) is reported as 86 nM and the solubility [3] is reported as “Insoluble”. The solubility [4] was “Insoluble”, the solubility [5] was “Insoluble” and the “Ratio IC50” value (CCRF-CEM [6]) was 30.
For ClCCN(CCCl)CCCCOc1ccc(Nc2c3ccccc3nc3c(OCCN(CCCl)CCCl)cccc23)cc1, the Activity (CCRF-CEM [1]) was “Toxic”, the IC50 (CCRF-CEM [2]) was 21 nM and the solubility [3] was “Insoluble”. For the same molecule, the solubility [4] was “Insoluble”, the solubility [5] was “Insoluble” and the “Ratio IC50” value (CCRF-CEM [6]) was 30.
In the case of ClCCN(CCCl)CCCCOc1cccc(Nc2c3ccccc3nc3ccccc23)c1, the Activity (CCRF-CEM [1]) is reported as “Toxic”, the IC50 (CCRF-CEM [2]) is reported as 392 nM and the solubility [3] is reported as “Insoluble”. The solubility [4] was “Insoluble”, the solubility [5] was “Insoluble” and the “Ratio IC50” value (CCRF-CEM [6]) was 30.
For ClCCN(CCCl)CCOc1cccc(Nc2c3ccccc3nc3c(OCCN(CCCl)CCCl)cccc23)c1, the Activity (CCRF-CEM [1]) was “Toxic”, the IC50 (CCRF-CEM [2]) was 17 nM and the solubility [3] was “Insoluble”. The solubility [4] was “Insoluble”, the solubility [5] was “Insoluble” and the “Ratio IC50” value (CCRF-CEM [6]) was 30.
For COc1cc(N)cc(Nc2c3ccccc3nc3c(OCCCCN(CCCl)CCCl)cccc23)c1, the Activity (CCRF-CEM [1]) was “Toxic”, the solubility [3] was “Insoluble” and the solubility [4] was “Insoluble”. The solubility [5] was “Insoluble” and the “Ratio IC50” value (CCRF-CEM [6]) was 30.
In the case of ClCCN(CCCl)CCOc1ccc(Nc2c3ccccc3nc3ccccc23)cc1, the Activity (CCRF-CEM [1]) is reported as “Toxic”, the solubility [3] is reported as “Insoluble” and the solubility [4] is reported as “Insoluble”. The solubility [5] was “Insoluble” and the “Ratio IC50” value (CCRF-CEM [6]) was 30.
